Holding throughout (type): functional
The species named for assay [1] is Oryctolagus cuniculus. Put plainly: Tested for its antiviral activity in primary rabbit kidney (PRK) cell cultures inoculated with vaccinia virus.
Assay [2] is filed under the species Oryctolagus cuniculus. Put plainly: Tested for its antimetabolic activity by measuring the concentration required for [2-14C]- Urd incorporation into host cell DNA by 50%. Particulars: read-out: ID50 (the source's name). In outline: (§1)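 Primary rabbit kidney (PRK) cell cultures; incorporation of [methyl-3H]thymidine or [2-14C]2'-deoxyuridine into host cell DNA measured in presence of compound; value is concentration (µg/mL) reducing label incorporation by 50%; concentrations up to 400 µg/mL.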

The species named for assay [3] is Oryctolagus cuniculus. Put plainly: Tested for its antiviral activity in primary rabbit kidney (PRK) cell cultures inoculated with herpes simplex type 2 virus. In outline:
(§2)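 Primary rabbit kidney (PRK) cell cultures infected with HSV; inhibition of virus-induced cytopathogenicity scored; ID50 (µg/mL) is concentration reducing cytopathogenicity by 50%; means over three HSV-1 strains (KOS, F, McIntyre) or three HSV-2 strains (Lyons, 196, G), range across strains shown; top concentration 400 µg/mL.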

The species entered for assay [4] is Oryctolagus cuniculus. Put plainly: Tested for its antimetabolic activity by measuring the concentration required for [Me-3H] dThd incorporation into host cell DNA by 50%. Particulars: read-out: ID50 (the source's name). A digest of the protocol:
as §1

For assay [5], the species on record is Oryctolagus cuniculus. Put plainly: Tested for its antiviral activity in primary rabbit kidney (PRK) cell cultures inoculated with herpes simplex type 1 virus; range 4-10. In outline: as §2
Assay [6] is filed under the species Oryctolagus cuniculus. The assay can be described thus: Tested for its antiviral activity in primary rabbit kidney (PRK) cell cultures inoculated with herpes simplex type 1 virus. In outline:
as §2

For assay [7], the species on record is Oryctolagus cuniculus. Put plainly: Tested for its antiviral activity in primary rabbit kidney (PRK) cell cultures inoculated with herpes simplex type 2 virus; range 0.2-0.4. In outline: as §2

The structures appear in SMILES notation. In brackets after ≈: the same amount, converted by molar mass.

With `CSCc1cn([C@H]2C[C@H](O)[C@@H](CO)O2)c(=O)[nH]c1=O`, the results for the ID50 in assay [1], in assay [3] and in assay [5] were 200 µg/mL (≈ 694 µM), 4 µg/mL (≈ 13.9 µM) and 6 µg/mL (≈ 20.8 µM), respectively. The IC50 was over 400 µg/mL in assay [2] and 100 µg/mL (≈ 347 µM) in assay [4].
On to `CS(=O)(=O)Cc1cn([C@H]2C[C@H](O)[C@@H](CO)O2)c(=O)[nH]c1=O`, for which the ID50 in assay [6] was 4 µg/mL (≈ 12.5 µM); in assay [1], 200 µg/mL (≈ 624 µM); in assay [3], over 400 µg/mL. In addition, the IC50 was over 400 µg/mL in assay [2] and 300 µg/mL (≈ 937 µM) in assay [4].
On to `C[S+]([O-])Cc1cn([C@H]2C[C@H](O)[C@@H](CO)O2)c(=O)[nH]c1=O` (some centres not stated), for which the ID50 in assay [6] and in assay [3] was over 400 µg/mL each time.
Take `O=c1[nH]c(=O)n([C@H]2C[C@H](O)[C@@H](CO)O2)cc1I` [IDOXURIDINE]: the ID50 was 0.15 µg/mL (≈ 0.424 µM) in assay [6], 0.2 µg/mL (≈ 0.565 µM) in assay [1] and 0.3 µg/mL (≈ 0.847 µM) in assay [7]. Further, the figures for the IC50 in assay [2] and in assay [4] were 1.2 µg/mL (≈ 3.39 µM) and 2.5 µg/mL (≈ 7.06 µM), respectively.

Source of the values: ChEMBL document CHEMBL1121399, “Synthesis of 5-[(methylthio)methyl]-2'-deoxyuridine, the corresponding sulfoxide and sulfone, and their 5'-phosphates: antiviral effects and thymidylate synthetase inhibition” (1980).
